Results on 13 molecules are retold here after ChEMBL document CHEMBL2417493, “Novel cycloalkylthiophene-imine derivatives bearing benzothiazole scaffold: synthesis, characterization and antiviral activity evaluation” (Bioorg Med Chem Lett, 2013).

≈ marks a conversion by molar mass, not a printed value. Calls of active or inactive are those of the source. The rule behind the calls is not given here.

For series [1], the system named is Influenza A virus. Nature of the series: Antiviral activity against influenza A virus H1N1 infected in dog MDCK cells assessed as inhibition of virus-induced cytopathogenicity at 32 ug/ml after 48 hrs by crystal violet staining method. The series is classed as functional, organism-based. The essentials:
(§1)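 Single-concentration screen with these pairings: RD/EV71, HepG2/CVB5, HeLa/ADV7, MDCK/H1N1. Cells were infected and kept 48 h in the presence of compound at one fixed concentration; some EV71 tests used the lower level. Inhibition of virus proliferation was read by crystal violet staining.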
For orientation: Damage to the host cells serves as the signal in cytopathic effect assays.

Series [2] deals with unidentified adenovirus. Nature of the series: Antiviral activity against Adenovirus type 7 infected in human HeLa cells assessed as inhibition of virus-induced cytopathogenicity at 32 ug/ml after 48 hrs by crystal violet staining method. The series is classed as functional. Put shortly:
as §1

The subject of series [3] is Coxsackievirus B5. Put plainly: Antiviral activity against Coxsackievirus B5 infected in human HepG2 cells assessed as inhibition of virus-induced cytopathogenicity at 32 ug/ml after 48 hrs by crystal violet staining method. The series is classed as functional. Put shortly:
as §1

For series [4], the system named is Enterovirus. Nature of the series: Antiviral activity against Enterovirus 71 infected in human rhabdomyosarcoma cells assessed as inhibition of virus-induced cytopathogenicity at 32 ug/ml after 48 hrs by crystal violet staining method. The series is classed as functional. The essentials:
as §1

Series [5] has as its system Influenza A virus. Nature of the series: Antiviral activity against influenza A virus H1N1 infected in dog MDCK cells assessed as inhibition of virus-induced cytopathogenicity after 48 hrs by crystal violet staining method. The series is classed as functional, organism-based. The essentials:
(§2)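 Virus–cell pairings were EV71 in RD, CVB5 in HepG2, ADV7 in HeLa and influenza A H1N1 in MDCK. Compounds were added […], and total infectivity was read by crystal violet staining. EC50 is the concentration reducing viral replication by 50%. Values are mean SD of three independent experiments.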

Series [6] relates to unidentified adenovirus. Nature of the series: Antiviral activity against Adenovirus type 7 infected in human HeLa cells assessed as inhibition of virus-induced cytopathogenicity after 48 hrs by crystal violet staining method. The series is classed as functional, organism-based. The essentials: as §2
The nature of series [7]: Cytotoxicity against human HeLa cells after 72 hrs by MTT assay. The series is classed as cell-based. Put shortly:
(§3)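 MTT assay on RD (rhabdomyosarcoma), HepG2 and HeLa cell lines. CC50 is the concentration that cut cell viability by 50% relative to 0.1% DMSO-treated mock-control cells. Values are mean and SD of three independent experiments.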
(Tetrazolium assays rely on reduction of a dye to a coloured formazan, in cell work by metabolically active cells.)

Series [8] concerns Coxsackievirus B5. Put plainly: Antiviral activity against Coxsackievirus B5 infected in human HepG2 cells assessed as inhibition of virus-induced cytopathogenicity after 48 hrs by crystal violet staining method. The series is classed as functional, organism-based. Put shortly:
as §2

A short description of series [9]: Cytotoxicity against human HepG2 cells after 72 hrs by MTT assay. The series is classed as cell-based. Put shortly:
as §3

Series [10] relates to Enterovirus. Put plainly: Antiviral activity against Enterovirus 71 infected in human rhabdomyosarcoma cells assessed as inhibition of virus-induced cytopathogenicity after 48 hrs by crystal violet staining method. The series is classed as functional, organism-based. Put shortly: as §2
A short description of series [11]: Cytotoxicity against human rhabdomyosarcoma cells after 72 hrs by MTT assay. The series is classed as cell-based, Rhabdomyosarcoma cell. The essentials: as §3

The term CC50 denotes the concentration giving 50% cytotoxicity. A lower CC50 goes with greater toxicity to the cells. For the molecule `Fc1ccccc1/C=N/c1sc2c(c1-c1nc3ccccc3s1)CCC2`, the inhibition result in the series on Influenza A virus [1], in the series on unidentified adenovirus [2], in the series with Coxsackievirus B5 [3] and in the series on Enterovirus [4] was “Active” throughout. The “inhibition (INH)” value with Influenza A virus [5], in the series with unidentified adenovirus [6], in the series with Coxsackievirus B5 [8] and with Enterovirus [10] was below 50% each time. The CC50 at 72 h in series [7] was 355 µg/mL (≈ 938 µM); in series [9], 394 µg/mL (≈ 1040 µM); in [11], 270 µg/mL (≈ 713 µM).

For the molecule `COc1cc(/C=N/c2sc3c(c2-c2nc4ccccc4s2)CCCC3)cc(OC)c1OC`, the inhibition entry in the series with Influenza A virus [1], in the series on unidentified adenovirus [2], with Coxsackievirus B5 [3] and with Enterovirus [4] was “Active” in each case. In addition, the “inhibition (INH)” value with Influenza A virus [5], with unidentified adenovirus [6], in the series on Coxsackievirus B5 [8] and with Enterovirus [10] was below 50% each time. Also, the CC50 at 72 h came to 448 µg/mL (≈ 963 µM) in series [7], 301 µg/mL (≈ 648 µM) in [9] and 381 µg/mL (≈ 821 µM) in series [11].

Consider `C(=C\c1ccccc1)/C=N/c1sc2c(c1-c1nc3ccccc3s1)CCC2`, for which the inhibition entry in the series on Influenza A virus [1], in the series with unidentified adenovirus [2], in the series on Coxsackievirus B5 [3] and in the series on Enterovirus [4] was “Active” throughout. Further, the “inhibition (INH)” value in the series on Influenza A virus [5], with unidentified adenovirus [6], with Coxsackievirus B5 [8] and in the series on Enterovirus [10] was below 50% each time. Besides, the CC50 at 72 h was 100 µg/mL (≈ 259 µM) in [7], 215 µg/mL (≈ 555 µM) in series [9] and 122 µg/mL (≈ 317 µM) in series [11].

As to `Clc1ccc(/C=N/c2sc3c(c2-c2nc4ccccc4s2)CCC3)c(Cl)c1`, the inhibition result with Influenza A virus [1], with unidentified adenovirus [2], in the series with Coxsackievirus B5 [3] and with Enterovirus [4] was “Active” each time. Also, the “inhibition (INH)” value in the series with Influenza A virus [5], in the series on unidentified adenovirus [6], with Coxsackievirus B5 [8] and with Enterovirus [10] was below 50% throughout. Further, the CC50 at 72 h in series [7] turned out to be 345 µg/mL (≈ 804 µM); in series [9], 310 µg/mL (≈ 722 µM); in series [11], 160 µg/mL (≈ 372 µM).

`Clc1ccc(/C=N/c2sc3c(c2-c2nc4ccccc4s2)CCCC3)cc1`: the inhibition entry in the series on Influenza A virus [1], in the series with unidentified adenovirus [2], in the series with Coxsackievirus B5 [3] and with Enterovirus [4] was “Active” in each case. Besides, the “inhibition (INH)” value with Influenza A virus [5], with unidentified adenovirus [6], with Coxsackievirus B5 [8] and with Enterovirus [10] was below 50% each time. The CC50 at 72 h in [7] turned out to be 431 µg/mL (≈ 1050 µM); in series [9] it was 397 µg/mL (≈ 970 µM); in series [11], 367 µg/mL (≈ 898 µM).

For the molecule `Clc1ccc(/C=N/c2sc3c(c2-c2nc4ccccc4s2)CCC3)cc1`, the inhibition result in the series on Influenza A virus [1], in the series with unidentified adenovirus [2], in the series on Coxsackievirus B5 [3] and in the series with Enterovirus [4] was “Active” each time. For the same molecule, the “inhibition (INH)” value in the series on Influenza A virus [5], in the series with unidentified adenovirus [6], with Coxsackievirus B5 [8] and in the series on Enterovirus [10] was below 50% each time. Further, the CC50 at 72 h amounted to 380 µg/mL (≈ 963 µM) in series [7], 430 µg/mL (≈ 1090 µM) in series [9] and 342 µg/mL (≈ 867 µM) in series [11].

For `Clc1ccc2sc(-c3c(/N=C/C=C/c4ccccc4)sc4c3CCCC4)nc2c1`, the inhibition entry in the series on Influenza A virus [1], with unidentified adenovirus [2], in the series with Coxsackievirus B5 [3] and with Enterovirus [4] was “Active” throughout. The “inhibition (INH)” value with Influenza A virus [5], with unidentified adenovirus [6], in the series on Coxsackievirus B5 [8] and in the series with Enterovirus [10] was below 50% throughout. For the same molecule, the CC50 at 72 h worked out at 150 µg/mL (≈ 346 µM) in series [7], 114 µg/mL (≈ 262 µM) in [9] and 212 µg/mL (≈ 486 µM) in [11].

In the case of `Clc1ccc2sc(-c3c(/N=C/C=C/c4ccccc4)sc4c3CCC4)nc2c1`, the inhibition entry in the series with Influenza A virus [1], with unidentified adenovirus [2], in the series on Coxsackievirus B5 [3] and with Enterovirus [4] was “Active” throughout. In addition, the “inhibition (INH)” value with Influenza A virus [5], with unidentified adenovirus [6], with Coxsackievirus B5 [8] and in the series on Enterovirus [10] was below 50% throughout. Moreover, the 50% cytotoxic concentration (CC50) at 72 h in series [7] was found to be 200 µg/mL (≈ 476 µM); in series [9], 14.9 µg/mL (≈ 35.4 µM); in series [11], 122 µg/mL (≈ 291 µM).

Regarding `FC(F)(F)c1ccc(/C=N/c2sc3c(c2-c2nc4ccccc4s2)CCCC3)cc1`, the inhibition result in the series with Influenza A virus [1], with unidentified adenovirus [2], in the series with Coxsackievirus B5 [3] and with Enterovirus [4] was “Active” throughout. The “inhibition (INH)” value in the series on Influenza A virus [5], with unidentified adenovirus [6], in the series on Coxsackievirus B5 [8] and in the series on Enterovirus [10] was below 50% throughout. Besides, the CC50 at 72 h in series [7] was 368 µg/mL (≈ 833 µM); in [9], 361 µg/mL (≈ 816 µM); in [11] it was 250 µg/mL (≈ 566 µM).

Take `Clc1ccc(/C=N/c2sc3c(c2-c2nc4ccccc4s2)CCCC3)c(Cl)c1`: the inhibition entry in the series on Influenza A virus [1], in the series on unidentified adenovirus [2], in the series on Coxsackievirus B5 [3] and in the series with Enterovirus [4] was “Active” throughout. In addition, the “inhibition (INH)” value in the series on Influenza A virus [5], in the series on unidentified adenovirus [6], in the series on Coxsackievirus B5 [8] and in the series with Enterovirus [10] was below 50% throughout. Further, the results for the CC50 at 72 h in series [7], in series [9] and in series [11] were 542 µg/mL (≈ 1220 µM), 384 µg/mL (≈ 865 µM) and 56.6 µg/mL (≈ 128 µM), respectively.

Consider `Fc1ccccc1/C=N/c1sc2c(c1-c1nc3ccccc3s1)CCCC2`, for which the inhibition result in the series on Influenza A virus [1], in the series with unidentified adenovirus [2], in the series on Coxsackievirus B5 [3] and in the series on Enterovirus [4] was “Active” each time. The “inhibition (INH)” value in the series on Influenza A virus [5], in the series on unidentified adenovirus [6], in the series on Coxsackievirus B5 [8] and with Enterovirus [10] was below 50% each time. The CC50 at 72 h in [7] is 426 µg/mL (≈ 1090 µM); in series [9] it was 398 µg/mL (≈ 1010 µM); in series [11], 319 µg/mL (≈ 812 µM).

As to `Clc1ccccc1/C=N/c1sc2c(c1-c1nc3ccccc3s1)CCC2`, the inhibition entry in the series on Influenza A virus [1], in the series with unidentified adenovirus [2], in the series on Coxsackievirus B5 [3] and with Enterovirus [4] was “Active” each time. Moreover, the “inhibition (INH)” value in the series on Influenza A virus [5], in the series on unidentified adenovirus [6], in the series with Coxsackievirus B5 [8] and with Enterovirus [10] was below 50% in each case. The figures for the CC50 at 72 h in series [7], in series [9] and in [11] were 138 µg/mL (≈ 350 µM), 180 µg/mL (≈ 456 µM) and 123 µg/mL (≈ 312 µM), respectively.

Regarding `O=[N+]([O-])c1ccc(/C=N/c2sc3c(c2-c2nc4ccccc4s2)CCCC3)cc1`, the inhibition result in the series on Influenza A virus [1], in the series on unidentified adenovirus [2], in the series with Coxsackievirus B5 [3] and with Enterovirus [4] was “Active” in each case. Besides, the “inhibition (INH)” value in the series with Influenza A virus [5], in the series with unidentified adenovirus [6], in the series with Coxsackievirus B5 [8] and with Enterovirus [10] was below 50% each time. The results for the CC50 at 72 h in series [7], in series [9] and in series [11] were 357 µg/mL (≈ 850 µM), 454 µg/mL (≈ 1080 µM) and 316 µg/mL (≈ 754 µM), respectively.
